Assay results as given in ChEMBL document CHEMBL3627646, “Synthesis and biological activity of amino acid derivatives of avarone and its model compound” (Bioorg Med Chem, 2015).
pIC50: −log10 of the molar value. Values after ≈ are worked out from the molar mass of the structure shown.

Key:
HeLa = test: Cytotoxicity against human HeLa cells assessed as cell survival after 72 hrs by MTT assay; format: functional, cell-based
Summary of the method: (§1)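 Cells seeded (HeLa 2000, MDA-MB-453 3000, others 5000 per well), treated 24 h later (K562 after 2 h). Five double-diluted final concentrations, 200–12.5 μM, from 10 mM DMSO stocks, in RPMI-1640 with 10% FBS, pH 7.2, 72 h. MTT 4 h at 37 °C, SDS added, A570 read next day. Survival relative to medium control; IC50 from survival curves; triplicate; cisplatin positive control.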

A549 = test: Cytotoxicity against human A549 cells assessed as cell survival after 72 hrs by MTT assay; format: functional, cell-based; conditions: A549, 72 h; summary of the method: as §1
[1] = Cytotoxicity against human Fem-X cells assessed as cell survival after 72 hrs by MTT assay; format: functional, cell-based; summary of the method: as §1
K562 = test: Cytotoxicity against human K562 cells assessed as cell survival after 72 hrs by MTT assay; format: functional, cell-based; conditions: K562, 72 h; summary of the method: as §1
MDA-MB-453 = test: Cytotoxicity against human MDA-MB-453 cells assessed as cell survival after 72 hrs by MTT assay; format: functional, cell-based; conditions: MDA-MB-453, 72 h; summary of the method: as §1
MRC5 = test: Cytotoxicity against human MRC5 cells assessed as cell survival after 72 hrs by MTT assay; format: cell-based; conditions: MRC5, 72 h; summary of the method: as §1
Staphylococcus aureus = test: Antibacterial activity against Staphylococcus aureus ATCC 6538 after 24 hrs by microbroth double dilution method; format: functional; conditions: ATCC 6538, 24 h
Summary of the method: (§2)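 Microbroth double dilution in Mueller Hinton broth; compound stock 10 mg/mL in DMSO serially halved across rows. Wells inoculated with 10 μL culture at 10^6 cells/mL, incubated 37 °C for 24 h. Amikacin row as positive control, DMSO row as negative control. MIC taken as lowest concentration inhibiting bacterial growth.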

Kocuria rhizophila = test: Antibacterial activity against Kocuria rhizophila ATCC 9341 after 24 hrs by microbroth double dilution method; format: functional; conditions: ATCC 9341, 24 h; summary of the method: as §2
Bacillus subtilis = test: Antibacterial activity against Bacillus subtilis ATCC 6633 after 24 hrs by microbroth double dilution method; format: functional; conditions: ATCC 6633, 24 h; summary of the method: as §2
Micrococcus luteus = test: Antibacterial activity against Micrococcus luteus ATCC 4698 after 24 hrs by microbroth double dilution method; format: functional; conditions: ATCC 4698, 24 h; summary of the method: as §2
Micrococcus flavus = test: Antibacterial activity against Micrococcus flavus ATCC 10240 after 24 hrs by microbroth double dilution method; format: functional; conditions: ATCC 10240, 24 h; summary of the method: as §2
Clostridium sporogenes = test: Antibacterial activity against Clostridium sporogenes ATCC 19404 after 24 hrs by microbroth double dilution method; format: functional; conditions: ATCC 19404, 24 h; summary of the method: as §2
Escherichia coli = test: Antibacterial activity against Escherichia coli ATCC 25922 after 24 hrs by microbroth double dilution method; format: functional; conditions: ATCC 25922, 24 h; summary of the method: as §2
Proteus hauseri = test: Antibacterial activity against Proteus hauseri ATCC 13315 after 24 hrs by microbroth double dilution method; format: functional; conditions: ATCC 13315, 24 h; summary of the method: as §2
Salmonella enterica = test: Antibacterial activity against Salmonella enterica ATCC 13076 after 24 hrs by microbroth double dilution method; format: functional; conditions: ATCC 13076, 24 h; summary of the method: as §2
Pseudomonas aeruginosa = test: Antibacterial activity against Pseudomonas aeruginosa ATCC 9027 after 24 hrs by microbroth double dilution method; format: functional; conditions: ATCC 9027, 24 h; summary of the method: as §2
Candida albicans = test: Antifungal activity against Candida albicans ATCC 10231 after 24 hrs by microbroth double dilution method; format: functional
Saccharomyces cerevisiae = test: Antifungal activity against Saccharomyces cerevisiae ATCC 9763 after 24 hrs by microbroth double dilution method; format: functional
Aspergillus brasiliensis = test: Antifungal activity against Aspergillus brasiliensis ATCC 16404 after 24 hrs by microbroth double dilution method; format: functional
Artemia salina = test: Cytotoxicity in Brine shrimp assessed as nauplii mortality after 24 hrs; format: organism-based; conditions: in vivo
Summary of the method: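 Artemia salina eggs hatched in aerated tap water with dried yeast at 18–20 °C under illumination for 48 h, and freshly hatched nauplii were used. Compounds in DMSO (0.01–1 mg) were added to 950 µL artificial seawater containing 10–20 nauplii, with 5% final DMSO. After 24 h under illumination at room temperature, dead and surviving nauplii were counted and statistically analysed.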

CC1=CCC[C@H]2[C@](C)(CC3=CC(=O)C=C(N[C@@H](Cc4c[nH]c5ccccc45)C(=O)O)C3=O)[C@@H](C)CC[C@]12C
pIC50 (HeLa): 4.79 | pIC50 (A549): 4.40 | pIC50 [1]: 4.83 | pIC50 (K562): 4.79 | pIC50 (MDA-MB-453): 4.64 | pIC50 (MRC5): 3.80 | MIC (Staphylococcus aureus): 19.1 µM (≈ 9.81 µg/mL) | MIC (Kocuria rhizophila): 305 µM (≈ 157 µg/mL) | MIC (Bacillus subtilis): 37.9 µM (≈ 19.5 µg/mL) | MIC (Micrococcus luteus): 19.1 µM (≈ 9.81 µg/mL) | MIC (Micrococcus flavus): 37.9 µM (≈ 19.5 µg/mL) | MIC (Clostridium sporogenes): 37.9 µM (≈ 19.5 µg/mL) | MIC (Escherichia coli): 19.1 µM (≈ 9.81 µg/mL) | MIC (Proteus hauseri): 37.9 µM (≈ 19.5 µg/mL) | MIC (Salmonella enterica): 19.1 µM (≈ 9.81 µg/mL) | MIC (Pseudomonas aeruginosa): 37.9 µM (≈ 19.5 µg/mL) | MIC (Candida albicans; ATCC 10231, 24 h): 305 µM (≈ 157 µg/mL) | MIC (Saccharomyces cerevisiae; ATCC 9763, 24 h): < 2.39 µM | MIC (Aspergillus brasiliensis; ATCC 16404, 24 h): 1220 µM (≈ 626 µg/mL)

NYSTATIN
MIC (Candida albicans): 2700 µM | MIC (Saccharomyces cerevisiae): 1350 µM | MIC (Aspergillus brasiliensis): 1350 µM

NCC[C@H](O)C(=O)N[C@@H]1C[C@H](N)[C@@H](O[C@H]2O[C@H](CN)[C@@H](O)[C@H](O)[C@H]2O)[C@H](O)[C@H]1O[C@H]1O[C@H](CO)[C@@H](O)[C@H](N)[C@H]1O [AMIKACIN]
MIC (Staphylococcus aureus): 18.8 µM (≈ 11 µg/mL) | MIC (Kocuria rhizophila): 3.42 µM (≈ 2 µg/mL) | MIC (Bacillus subtilis): 71.7 µM (≈ 42 µg/mL) | MIC (Micrococcus luteus): 13.7 µM (≈ 7.99 µg/mL) | MIC (Micrococcus flavus): 3.42 µM (≈ 2 µg/mL) | MIC (Clostridium sporogenes): 25.6 µM (≈ 15 µg/mL) | MIC (Escherichia coli): 8.54 µM (≈ 5 µg/mL) | MIC (Proteus hauseri): 11.9 µM (≈ 7 µg/mL) | MIC (Salmonella enterica): 13.7 µM (≈ 8 µg/mL) | MIC (Pseudomonas aeruginosa): 85.4 µM (≈ 50 µg/mL)

CC1=CCC[C@H]2[C@](C)(CC3=CC(=O)C=C(N[C@@H](Cc4ccccc4)C(=O)O)C3=O)[C@@H](C)CC[C@]12C
pIC50 (HeLa): 4.83 | pIC50 (A549): 4.40 | pIC50 [1]: 4.76 | pIC50 (K562): 4.69 | pIC50 (MDA-MB-453): 4.78 | pIC50 (MRC5): < 3.70 | MIC (Staphylococcus aureus): 10.3 µM (≈ 4.91 µg/mL) | MIC (Kocuria rhizophila): 331 µM (≈ 157 µg/mL) | MIC (Bacillus subtilis): 20.6 µM (≈ 9.81 µg/mL) | MIC (Micrococcus luteus): 10.3 µM (≈ 4.91 µg/mL) | MIC (Micrococcus flavus): 82.1 µM (≈ 39.1 µg/mL) | MIC (Clostridium sporogenes): 82.1 µM (≈ 39.1 µg/mL) | MIC (Escherichia coli): 10.3 µM (≈ 4.91 µg/mL) | MIC (Proteus hauseri): 82.1 µM (≈ 39.1 µg/mL) | MIC (Salmonella enterica): 20.6 µM (≈ 9.81 µg/mL) | MIC (Pseudomonas aeruginosa): 20.6 µM (≈ 9.81 µg/mL) | MIC (Candida albicans; ATCC 10231, 24 h): 164 µM (≈ 78.1 µg/mL) | MIC (Saccharomyces cerevisiae; ATCC 9763, 24 h): 10.3 µM (≈ 4.91 µg/mL) | MIC (Aspergillus brasiliensis; ATCC 16404, 24 h): 1320 µM (≈ 626 µg/mL) | LC50 (Artemia salina): 96.7 ppm

C[C@H](NC1=CC(=O)C=C(C(C)(C)C)C1=O)C(=O)O
pIC50 (HeLa): 4.05 | pIC50 (A549): < 3.70 | pIC50 [1]: 4.70 | pIC50 (K562): 4.11 | pIC50 (MDA-MB-453): 3.95 | pIC50 (MRC5): < 3.70 | MIC (Staphylococcus aureus): 1250 µM (≈ 313 µg/mL) | MIC (Kocuria rhizophila): 4980 µM (≈ 1250 µg/mL) | MIC (Bacillus subtilis): 2490 µM (≈ 626 µg/mL) | MIC (Micrococcus luteus): 1250 µM (≈ 313 µg/mL) | MIC (Micrococcus flavus): 2490 µM (≈ 626 µg/mL) | MIC (Clostridium sporogenes): 2490 µM (≈ 626 µg/mL) | MIC (Escherichia coli): 1250 µM (≈ 313 µg/mL) | MIC (Proteus hauseri): 4980 µM (≈ 1250 µg/mL) | MIC (Salmonella enterica): 2490 µM (≈ 626 µg/mL) | MIC (Pseudomonas aeruginosa): 2490 µM (≈ 626 µg/mL) | MIC (Candida albicans; ATCC 10231, 24 h): 626 µM (≈ 157 µg/mL) | MIC (Saccharomyces cerevisiae; ATCC 9763, 24 h): 626 µM (≈ 157 µg/mL) | MIC (Aspergillus brasiliensis; ATCC 16404, 24 h): 1240 µM (≈ 312 µg/mL) | LC50 (Artemia salina): 393.8 ppm

CC(C)[C@@H](NC1=CC(=O)C=C(C(C)(C)C)C1=O)C(=O)O
pIC50 (HeLa): 4.02 | pIC50 (A549): 3.81 | pIC50 [1]: 4.61 | pIC50 (K562): 4.24 | pIC50 (MDA-MB-453): 3.88 | pIC50 (MRC5): < 3.70 | MIC (Staphylococcus aureus): 1120 µM (≈ 313 µg/mL) | MIC (Kocuria rhizophila): 4480 µM (≈ 1250 µg/mL) | MIC (Bacillus subtilis): 2240 µM (≈ 626 µg/mL) | MIC (Micrococcus luteus): 1120 µM (≈ 313 µg/mL) | MIC (Micrococcus flavus): 2240 µM (≈ 626 µg/mL) | MIC (Clostridium sporogenes): 2240 µM (≈ 626 µg/mL) | MIC (Escherichia coli): 1120 µM (≈ 313 µg/mL) | MIC (Proteus hauseri): 4480 µM (≈ 1250 µg/mL) | MIC (Salmonella enterica): 4480 µM (≈ 1250 µg/mL) | MIC (Pseudomonas aeruginosa): 2240 µM (≈ 626 µg/mL) | MIC (Candida albicans; ATCC 10231, 24 h): 563 µM (≈ 157 µg/mL) | MIC (Saccharomyces cerevisiae; ATCC 9763, 24 h): 563 µM (≈ 157 µg/mL) | MIC (Aspergillus brasiliensis; ATCC 16404, 24 h): 2240 µM (≈ 626 µg/mL) | LC50 (Artemia salina): 574.9 ppm

CC1=CCC[C@H]2[C@](C)(CC3=CC(=O)C=C(NCC(=O)O)C3=O)[C@@H](C)CC[C@]12C
pIC50 (HeLa): 4.70 | pIC50 (A549): 4.33 | pIC50 [1]: 4.75 | pIC50 (K562): 4.81 | pIC50 (MDA-MB-453): 5.23 | pIC50 (MRC5): 3.74 | MIC (Staphylococcus aureus): 101 µM (≈ 39 µg/mL) | MIC (Kocuria rhizophila): 811 µM (≈ 313 µg/mL) | MIC (Bacillus subtilis): 407 µM (≈ 157 µg/mL) | MIC (Micrococcus luteus): 101 µM (≈ 39 µg/mL) | MIC (Micrococcus flavus): 407 µM (≈ 157 µg/mL) | MIC (Clostridium sporogenes): 407 µM (≈ 157 µg/mL) | MIC (Escherichia coli): 101 µM (≈ 39 µg/mL) | MIC (Proteus hauseri): 811 µM (≈ 313 µg/mL) | MIC (Salmonella enterica): 407 µM (≈ 157 µg/mL) | MIC (Pseudomonas aeruginosa): 407 µM (≈ 157 µg/mL) | MIC (Candida albicans; ATCC 10231, 24 h): 12.6 µM (≈ 4.86 µg/mL) | MIC (Saccharomyces cerevisiae; ATCC 9763, 24 h): 100 µM (≈ 38.7 µg/mL) | MIC (Aspergillus brasiliensis; ATCC 16404, 24 h): 404 µM (≈ 156 µg/mL) | LC50 (Artemia salina): 487.1 ppm
